This passage reports IC50, Activity and inhibition results from ChEMBL document CHEMBL3286338, “SAR studies on hydropentalene derivatives--Important core units of biologically active tetramic acid macrolactams and ptychanolides” (Bioorg Med Chem, 2014).

Assay [1] concerns L929. The assay can be described thus: Antiproliferative activity against mouse L929 cells by MTT assay. Type of assay: functional, cell-based. The method, boiled down: (§1)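 Cells kept in supplier-recommended media at 37 °C, 10% CO2. Serial dilutions added to a cell suspension (50,000 per mL) and incubated 5 d alongside blank and solvent controls. MTT then added to 0.5 mg mL^-1 final for 2 h, and formazan precipitate collected by centrifugation. Run as two parallel experiments; activity taken as mean relative to controls set at 100%.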
Background: Formazan colour is commonly taken as a measure of viable cells.

The nature of assay [2]: Antiproliferative activity against human KB-3-1 cells by MTT assay. Type of assay: functional, cell-based. Summed up: as §1
Assay [3] concerns L929. The assay can be described thus: Effect on microtubule polymerization in mouse L929 cells at 3 ng/ml by impedance profiling. It is filed as cell-based. The method, boiled down: (§2)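 L-929 mouse fibroblasts were cultured at 37 °C and 10% CO₂ in supplier-recommended medium. Cells were exposed to compound, with methanol-only controls, and impedance was recorded over time. The time-dependent impedance curves served as a mode-of-action fingerprint and were compared statistically, by cluster analysis, with curves from a panel of reference compounds, including microtubule-interfering agents.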

Assay [4] deals with L929. The assay can be described thus: Effect on spindle formation in mouse L929 cells at 3 ng/ml by impedance profiling. Type of assay: cell-based. The method, boiled down:
as §2

For assay [5], the system named is L929. The assay can be described thus: Effect on microtubule polymerization in mouse L929 cells at 0.6 ug/ml by impedance profiling. Type of assay: cell-based. The method, boiled down:
(§3)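 L-929 cell cultures incubated with compound while impedance was recorded over time. The time-dependent impedance curves served as a mode-of-action fingerprint and were compared statistically, by cluster analysis, against curves from a set of reference compounds. Controls received methanol.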

The subject of assay [6] is L929. The assay can be described thus: Effect on spindle formation in mouse L929 cells at 0.6 ug/ml by impedance profiling. Type of assay: cell-based. Summed up:
as §3

Assay [7] is described as follows: Cytotoxicity against Potorous tridactylus PtK2 cells by MTT assay. Type of assay: functional, cell-based. The method, boiled down:
as §1

Assay [8] concerns PtK2. The assay can be described thus: Effect on microtubular network in Potorous tridactylus PtK2 cells at 4 ug/ml for overnight incubation by DAPI staining analysis. It is filed as functional, cell-based. Summed up:
(§4)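 PtK2 cells on glass coverslips incubated overnight with compound or with methanol only. For alpha-tubulin staining, fixed in cold (-20 °C) MeOH/acetone (1:1) for 10 min, then probed with primary antibody. DNA counterstained. Microtubular network, mitotic spindles and chromosome distribution assessed by fluorescence microscopy.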

The test system of assay [9] is PtK2. The assay can be described thus: Effect on mitotic spindle in Potorous tridactylus PtK2 cells at 4 ug/ml for overnight incubation by DAPI staining analysis. It is filed as functional, cell-based. Summed up:
as §4

Assay [10] relates to PtK2. The assay can be described thus: Effect on chromosme distribution in Potorous tridactylus PtK2 cells at 4 ug/ml for overnight incubation by DAPI staining analysis. It is filed as functional, cell-based. Summed up: as §4
The target in another assay is Tubulin (Sus scrofa) (UniProt P02554+P02550). The assay can be described thus: Inhibition of porcine tubulin polymerization at 500 ug/ml by fluorescence analysis. It is filed as protein assay. The method, boiled down:
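Porcine tubulin (kit master mix with buffer, glycerol and GTP) mixed with compound at a 5:50 volume ratio. Placed at once in a fluorimeter at 37 °C. Polymerization followed by incorporation of a fluorescent reporter, read at 460 nm (excitation 340 nm) for about 1 h. Methanol and nocodazole served as controls.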

For assay [11], the system named is PtK2. The assay can be described thus: Effect on F-actin cytoskeleton in Potorous tridactylus PtK2 cells at 2 ug/ml for overnight incubation by DAPI staining analysis. Type of assay: cell-based. Summed up:
(§5)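 PtK2 cells grown on glass coverslips and exposed to compound overnight, with methanol-only controls. Fixed in 3.7% formalin for 10 min, permeabilized with 0.1% Triton X-100 for 5 min, then stained with Alexa Fluor 488 phalloidin (1:100) for 1 h. F-actin (green) and DNA (blue) examined by fluorescence microscopy.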

The species entered for the next assay is Homo sapiens. The assay can be described thus: Induction of actin polymerization (unknown origin) at 28 ug/ml after 20 mins by fluorescence analysis. The method, boiled down:
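Pyrene-labelled muscle actin used, with pyrene fluorescence reporting polymerization state. Baseline read 3 min, then compound or methanol added and read a further 20 min. Polymerization then started with 10X actin polymerization buffer and read for 1 h.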

The test system of assay [12] is L929. The assay can be described thus: Effect on microtubule polymerization in mouse L929 cells at 0.4 ug/ml by impedance profiling. It is filed as cell-based. Summed up:
as §3

Assay [13] relates to L929. The assay can be described thus: Effect on spindle formation in mouse L929 cells at 0.4 ug/ml by impedance profiling. Type of assay: cell-based. Summed up: as §3
For assay [14], the system named is PtK2. The assay can be described thus: Effect on F-actin cytoskeleton in Potorous tridactylus PtK2 cells at 3 ug/ml for overnight incubation by DAPI staining analysis. It is filed as cell-based. Summed up:
as §5

Calls of active or inactive are those of the source. The rule behind the calls is not given here.

Sequence of Tubulin (Sus scrofa) (P02550 whole entry, looked up): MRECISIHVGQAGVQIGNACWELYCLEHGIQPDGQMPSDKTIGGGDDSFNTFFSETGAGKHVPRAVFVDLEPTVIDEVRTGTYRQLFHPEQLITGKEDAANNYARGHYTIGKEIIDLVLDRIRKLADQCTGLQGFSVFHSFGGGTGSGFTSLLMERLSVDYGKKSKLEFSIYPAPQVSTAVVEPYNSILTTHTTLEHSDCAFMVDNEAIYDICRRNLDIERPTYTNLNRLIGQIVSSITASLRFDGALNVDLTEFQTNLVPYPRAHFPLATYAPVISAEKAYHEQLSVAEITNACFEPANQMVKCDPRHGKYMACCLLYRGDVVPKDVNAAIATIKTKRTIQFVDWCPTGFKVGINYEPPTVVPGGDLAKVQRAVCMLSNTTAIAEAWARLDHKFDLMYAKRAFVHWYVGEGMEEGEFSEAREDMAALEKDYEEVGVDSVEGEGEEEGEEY
Sequence of Tubulin (Sus scrofa) (P02554 whole entry, looked up): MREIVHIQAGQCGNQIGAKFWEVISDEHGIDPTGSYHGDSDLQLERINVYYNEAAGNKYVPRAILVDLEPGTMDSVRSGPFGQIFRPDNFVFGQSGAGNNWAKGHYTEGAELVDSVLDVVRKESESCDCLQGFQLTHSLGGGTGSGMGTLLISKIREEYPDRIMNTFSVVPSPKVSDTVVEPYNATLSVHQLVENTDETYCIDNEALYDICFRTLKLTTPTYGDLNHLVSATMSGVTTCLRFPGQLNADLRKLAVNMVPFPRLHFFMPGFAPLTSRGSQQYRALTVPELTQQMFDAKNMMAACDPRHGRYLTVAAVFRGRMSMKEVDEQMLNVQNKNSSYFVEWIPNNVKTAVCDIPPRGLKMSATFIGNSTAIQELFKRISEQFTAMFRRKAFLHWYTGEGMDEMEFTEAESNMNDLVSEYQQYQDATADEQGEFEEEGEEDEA

By IC50 is commonly meant the concentration that inhibits the measured activity by half. A higher IC50 goes with weaker potency in that assay. Take `C=CC[C@@H]1[C@@H]2[C@@H](C/C(=N/NS(=O)(=O)c3ccc(C)cc3)[C@H]2C)C[C@H]1O[Si](c1ccccc1)(c1ccccc1)C(C)(C)C`: the figures for the IC50 (with L929 [1]; in assay [2]) were above 67 µM and 12.5 µM, respectively.
For `O=C1C2C(O)CCCC2[C@H]2[C@@H]1CC(Br)C21OCCO1` (some centres undefined), the IC50 turned out to be 22 µg/mL in the assay with L929 [1] and 10 µg/mL in [2].
With `CCCC(=O)OCN(C(=O)[C@@H](NC(=O)[C@H]1CCCCN1C)[C@@H](C)CC)[C@H](C[C@@H](OC(C)=O)c1nc(C(=O)N[C@@H](Cc2ccc(O)cc2)C[C@H](C)C(=O)O)cs1)C(C)C`, the result with L929 [3] and in the assay with L929 [4] was Active.
Regarding `CC1(C)COC2(CC[C@@H]3[C@@H](O)[C@H](O)C[C@@H]32)OC1`, the IC50 (in the assay on L929 [1]; in [2]) was above 40 µg/mL each time.
Take `CC(C)(C)[Si](O[C@H]1C[C@H]2CC(=O)C[C@H]2C1)(c1ccccc1)c1ccccc1`: the concentration for half-maximal inhibition (IC50) (in the assay on L929 [1]; in assay [2]) was above 40 µg/mL in each case.
For `CC(C)=CC[C@H]1C(=O)C[C@@H]2[C@@H](C)[C@H](O[Si](c3ccccc3)(c3ccccc3)C(C)(C)C)C[C@@H]21`, the results for the IC50 (with L929 [1]; in [2]) were 23.9 µM and 28.2 µM, respectively.
The matching figures for `C=CCC[C@H]1CC2(OCCO2)[C@@H]2C=CC(=O)[C@H]12` (racemic): 25.6 µM and 32 µM.
With `O=C1C[C@@H]2C[C@H](O)C[C@@H]2C1`, the IC50 (with L929 [1]; in assay [2]) was above 40 µg/mL each time.
As to `O=CCCCC1CC(=O)[C@H]2[C@@H]1CCC21OCCO1` (some centres undefined), the IC50 (with L929 [1]; in assay [2]) was above 40 µg/mL in each case.
As to `CC(C)(C)[Si](C)(C)OC1CCCC1`, the IC50 (in the assay on L929 [1]; in assay [2]) was above 200 µM each time.
On to `C#CC(=O)O[C@H]1C[C@@H]2CC3(C[C@@H]2C1)OCC(C)(C)CO3`, for which the results for the IC50 (in the assay on L929 [1]; in [2]; in [7]) were 2.2 µM, 21.6 µM and 3000 nM, respectively. The result in the assay on L929 [5], with L929 [6], in the assay with PtK2 [8], with PtK2 [9], in the assay with PtK2 [10] and in the assay with PtK2 [11] was Active. For the same compound, the result in the assay filed under Homo sapiens was Active. The inhibition entry at Tubulin (Sus scrofa) was “Active”.
For `CC1(C)COC2(C[C@H]3C[C@H](O)C[C@H]3C2)OC1`, the IC50 (in the assay with L929 [1]; in assay [2]) was above 40 µg/mL each time.
For `C=CC[C@@H]1[C@@H]2[C@H](C[C@H]1O[Si](c1ccccc1)(c1ccccc1)C(C)(C)C)[C@@H](C)C(=O)[C@H]2C`, the IC50 in the assay on L929 [1] stood at 5.8 µg/mL; in assay [2] it was 7.9 µg/mL.
The matching figures for `CC1(C)COC2(C[C@@H]3CC=C[C@@H]3C2)OC1`: above 40 µg/mL and above 40 µg/mL.
Regarding `O=C1C=C[C@H]2C(=O)C=C[C@@H]12`, the IC50 was found to be 3 µM with L929 [1], 6 µM in assay [2] and 3000 nM in assay [7]. Also, the outcome in the assay on L929 [12], in the assay with L929 [13], in the assay on PtK2 [8], in the assay on PtK2 [9] and with PtK2 [10] was Active. The inhibition result on Tubulin (Sus scrofa) is “Active”. The result in the assay on PtK2 [14] was inactive.
Take `CC(C)(C)[Si](OC1CCCCCC1)(c1ccccc1)c1ccccc1`: the IC50 in the assay with L929 [1] stood at 40 µg/mL; in assay [2] it was 6.2 µg/mL.
The matching figures for `C=CC[C@@H]1[C@H]2C=C[C@H](C)[C@H]2C[C@H]1O[Si](c1ccccc1)(c1ccccc1)C(C)(C)C`: 20.4 µM and above 96 µM.
The matching figures for `C=CC[C@@H]1[C@@H]2[C@@H](CC(=O)[C@H]2C)C[C@H]1O[Si](c1ccccc1)(c1ccccc1)C(C)(C)C`: 16.2 µM and 20.3 µM.
Taken in the same sequence, the figures for `CC1(C)COC2(C[C@H]3C[C@@H](CO)C[C@H]3C2)OC1` were above 40 µg/mL and above 40 µg/mL.
On to `Cc1ccc(S(=O)(=O)N/N=C2/C[C@@H]3CC4(C[C@@H]3C2)OCC(C)(C)CO4)cc1`, for which the IC50 (in the assay on L929 [1]; in assay [2]) was above 40 µg/mL throughout.
`C=CC[C@@H]1[C@H]2C/C(=N\NS(=O)(=O)c3ccc(C)cc3)[C@H](C)[C@H]2C[C@H]1O[Si](c1ccccc1)(c1ccccc1)C(C)(C)C`: the IC50 with L929 [1] was found to be 20 µM; in assay [2], 13.3 µM.
In the case of `CC(C)(C)[Si](C)(C)OC1CCCC2C1C(O)[C@H]1CC(Br)C3(OCCO3)[C@@H]21` (some centres undefined), the IC50 with L929 [1] was found to be 15 µg/mL; in assay [2], 14 µg/mL.
`O=C1C=C(CCCCOCc2ccccc2)[C@H]2CCC3(OCCO3)[C@@H]12`: the concentration for half-maximal inhibition (IC50) (in the assay with L929 [1]; in assay [2]) was above 40 µg/mL each time.
Take `C=CC[C@@H]1[C@H]2CC(=O)[C@H](CC=C)[C@H]2C[C@H]1O`: the IC50 (in the assay with L929 [1]; in assay [2]) was above 40 µg/mL each time.
For the compound `BrC1C[C@H]2[C@H](CC(Br)C23OCCO3)C12CCCC2` (some centres undefined), the IC50 (with L929 [1]; in assay [2]) was above 40 µg/mL in each case.
In the case of `CC(C)[Si](OC1CCCC1)(C(C)C)C(C)C`, the results for the IC50 (in the assay on L929 [1]; in assay [2]) were 111 µM and 124 µM, respectively.
As for `C[C@@H]1[C@H]2CC(=O)[C@H](C)[C@H]2C[C@H]1O[Si](c1ccccc1)(c1ccccc1)C(C)(C)C`, the IC50 worked out at 7.4 µM in the assay with L929 [1] and 15.2 µM in [2].
Taken in the same sequence, the figures for `O=C1CC[C@H]2[C@@H]1CCC21OCCO1` were above 40 µg/mL and above 40 µg/mL.
Taken in the same sequence, the figures for `O=C1C[C@@H]2C[C@@H](O)C[C@@H]2C1` were above 40 µg/mL and above 40 µg/mL.
The matching figures for `C=CC[C@@H]1[C@H]2CC(=O)[C@H](C)[C@H]2C[C@H]1O[Si](c1ccccc1)(c1ccccc1)C(C)(C)C`: 32.4 µM and 16 µM.
As to `CC(C)(C)[Si](OC1CCCCC1)(c1ccccc1)c1ccccc1`, the IC50 with L929 [1] turned out to be 40 µg/mL; in [2], 7.5 µg/mL.
